According to ChEMBL document CHEMBL1255300, “Pharmacodynamics of the antibacterial effect and emergence of resistance to tomopenem, formerly RO4908463/CS-023, in an in vitro pharmacokinetic model of Staphylococcus aureus infection” (Antimicrob Agents Chemother, 2008):
Converted amounts (≈) assume the structure as drawn.

Tests used:
Format in all cases: functional
Staphylococcus aureus [1] = assay: Antibacterial activity against methicillin-resistant Staphylococcus aureus 33827 in in vitro pharmacokinetic model assessed as viable count at 6 times of MIC
Method in brief: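 Population analysis before drug exposure (time 0). Model samples were plated on nutrient agar without drug and with tomopenem at 2×, 4× and 6× MIC (10% MHB MIC), and growth was recorded as log CFU/ml. Detection limit 2 log10.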

Staphylococcus aureus [2] = assay: T>MIC for 1-log drop in count in methicillin-resistant Staphylococcus aureus 33815 in in vitro pharmacokinetic model after 24 hrs using 10^6 CFU/ml inoculum
Staphylococcus aureus [3] = assay: T>MIC for 1-log drop in count in methicillin-resistant Staphylococcus aureus 33922 in in vitro pharmacokinetic model after 24 hrs using 10^8 CFU/ml inoculum
Staphylococcus aureus [4] = assay: T>MIC for 3-log drop in count in methicillin-sensitive Staphylococcus aureus 5956 in in vitro pharmacokinetic model after 24 hrs using 10^8 CFU/ml inoculum
Method in brief: (§1)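 Dose-ranging: 7–13 simulated regimens per strain giving T>MIC of 0–100% (MIC from 10% MHB), at 106 or 10^8 CFU/ml as stated.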

Staphylococcus aureus [5] = assay: AUBKC (0 to 24 hrs) in methicillin-resistant Staphylococcus aureus 33815 infected in in vitro pharmacokinetic model at 1500 mg, iv every 8 hrs using 10^8 CFU/ml inoculum
Method in brief: (§2)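 Single-compartment dilutional in vitro PK model at 37°C in 10% Mueller-Hinton broth, stirred, flow 132 ml/h. […] Inoculum 10^6 CFU/ml added 45 min before dosing, or 10^8 CFU/ml run overnight. Viable counts with β-lactamase neutralisation. AUBKC by log-linear trapezoidal rule, at least triplicate.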

Staphylococcus aureus [6] = assay: Antibacterial activity against methicillin-resistant Staphylococcus aureus 33827 infected in in vitro pharmacokinetic model assessed as time required to 99.9% killing at 750 mg, iv every 8 hrs using 10^6 CFU/ml inoculum
Method in brief: (§3)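 Single-compartment dilutional in vitro PK model, 10% Mueller-Hinton broth, 37°C, stirred, dilution 132 ml/h. […] Inoculum 10^6 CFU/ml (added 45 min pre-dose) or 10^8 CFU/ml (run overnight). Viable counts by spiral plating, beta-lactamase neutralization, detection limit 10^2 CFU/ml. At least triplicate.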

Staphylococcus aureus [7] = assay: AUBKC (0 to 24 hrs) in methicillin-resistant Staphylococcus aureus 33921 infected in in vitro pharmacokinetic model at 1500 mg, iv every 8 hrs using 10^6 CFU/ml inoculum; method in brief: as §2
Staphylococcus aureus [8] = assay: Antibacterial activity against methicillin-resistant Staphylococcus aureus 33922 infected in in vitro pharmacokinetic model assessed as time required to 99% killing at 1500 mg, iv every 8 hrs using 10^8 CFU/ml inoculum
Staphylococcus aureus [9] = assay: Antibacterial activity against methicillin-resistant Staphylococcus aureus 33815 infected in in vitro pharmacokinetic model assessed as time required to 99.9% killing at 1500 mg, iv every 8 hrs using 10^8 CFU/ml inoculum
Method in brief: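 T99 and T99.9 were taken as the times for the count to fall 99% or 99.9% from time 0, using serial viable counts over 48 h. Inoculum was 10^8 CFU/ml, grown overnight in the model before dosing.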

Staphylococcus aureus [10] = assay: T>MIC for 1-log drop in count in methicillin-sensitive Staphylococcus aureus 5956 in in vitro pharmacokinetic model after 24 hrs using 10^8 CFU/ml inoculum
Staphylococcus aureus [11] = assay: Antibacterial activity against methicillin-resistant Staphylococcus aureus 33829 by 10% MH broth method
Method in brief: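 MIC by CLSI broth dilution, or by broth dilution in 10% Mueller-Hinton broth at nondoubling dilutions.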

Staphylococcus aureus [12] = assay: T>MIC for 2-log drop in count in methicillin-resistant Staphylococcus aureus 33922 in in vitro pharmacokinetic model after 24 hrs using 10^8 CFU/ml inoculum
Staphylococcus aureus [13] = assay: T>MIC for 3-log drop in count in methicillin-sensitive Staphylococcus aureus 5956 in in vitro pharmacokinetic model after 24 hrs using 10^6 CFU/ml inoculum; method in brief: as §1
Staphylococcus aureus [14] = assay: Antibacterial activity against methicillin-resistant Staphylococcus aureus 33820 infected in in vitro pharmacokinetic model assessed as time required to 99.9% killing at 750 mg, iv every 8 hrs using 10^6 CFU/ml inoculum
Staphylococcus aureus [15] = assay: AUBKC (0 to 24 hrs) in methicillin-resistant Staphylococcus aureus 33815 infected in in vitro pharmacokinetic model at 1500 mg, iv every 8 hrs using 10^6 CFU/ml inoculum; method in brief: as §2
Staphylococcus aureus [16] = assay: Antibacterial activity against methicillin-resistant Staphylococcus aureus 33922 infected in in vitro pharmacokinetic model assessed as reduction in viable count at 750 mg, iv every 8 hrs measured after 36 hrs using 10^6 CFU/ml inoculum
Staphylococcus aureus [17] = assay: Antibacterial activity against methicillin-sensitive Staphylococcus aureus 5956 infected in in vitro pharmacokinetic model assessed as reduction in viable count at 750 mg, iv every 8 hrs measured after 12 hrs using 10^6 CFU/ml inoculum
Staphylococcus aureus [18] = assay: Antibacterial activity against methicillin-resistant Staphylococcus aureus 33829 infected in in vitro pharmacokinetic model assessed as reduction in viable count at 1500 mg, iv every 8 hrs measured after 36 hrs using 10^6 CFU/ml inoculum; method in brief: as §3
Staphylococcus aureus [19] = assay: Antibacterial activity against methicillin-resistant Staphylococcus aureus 33921 infected in in vitro pharmacokinetic model assessed as reduction in viable count at 1500 mg, iv every 8 hrs measured after 24 hrs using 10^6 CFU/ml inoculum; method in brief: as §3
Staphylococcus aureus [20] = assay: T>MIC for static effect in methicillin-resistant Staphylococcus aureus 33829 in in vitro pharmacokinetic model after 24 hrs using 10^6 CFU/ml inoculum
Staphylococcus aureus [21] = assay: AUBKC (0 to 48 hrs) in methicillin-resistant Staphylococcus aureus 33827 infected in in vitro pharmacokinetic model at 1500 mg, iv every 8 hrs using 10^6 CFU/ml inoculum; method in brief: as §2
Staphylococcus aureus [22] = assay: Antibacterial activity against methicillin-sensitive Staphylococcus aureus 5956 infected in in vitro pharmacokinetic model assessed as reduction in viable count at 1500 mg, iv every 8 hrs measured after 48 hrs using 10^6 CFU/ml inoculum
Staphylococcus aureus [23] = assay: Antibacterial activity against methicillin-resistant Staphylococcus aureus 33820 infected in in vitro pharmacokinetic model assessed as time required to 99% killing at 750 mg, iv every 8 hrs using 10^6 CFU/ml inoculum
Staphylococcus aureus [24] = assay: T>MIC for static effect in methicillin-resistant Staphylococcus aureus 33827 in in vitro pharmacokinetic model after 24 hrs using 10^6 CFU/ml inoculum
Staphylococcus aureus [25] = assay: Antibacterial activity against methicillin-resistant Staphylococcus aureus 33820 infected in in vitro pharmacokinetic model assessed as reduction in viable count at 750 mg, iv every 8 hrs measured after 48 hrs using 10^6 CFU/ml inoculum
Method in brief: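 Single-compartment dilutional in vitro PK model, 37°C, stirred, in 10% Mueller-Hinton broth. […] Inoculum 10^6 CFU/ml from a 24-h plate culture was added 45 min before dosing. Viable counts by spiral plating on nutrient agar with β-lactamase neutralization. Log change was taken from time 0; detection limit 10^2 CFU/ml; at least triplicate.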

Staphylococcus aureus [26] = assay: AUBKC (0 to 24 hrs) in methicillin-resistant Staphylococcus aureus 33827 infected in in vitro pharmacokinetic model at 750 mg, iv every 8 hrs using 10^6 CFU/ml inoculum; method in brief: as §2

In the case of `C[C@@H](O)[C@H]1C(=O)N2C(C(=O)O)=C(S[C@H]3C[C@@H](C(=O)N4CC[C@H](NC(=O)CNC(=N)N)C4)N(C)C3)[C@H](C)[C@H]12` [TOMOPENEM], the log10CFU/ml (Staphylococcus aureus [1]) is reported as <2, the “fT>MIC” value (Staphylococcus aureus [2]) is reported as 8.6% and the “fT>MIC” value (Staphylococcus aureus [3]) is reported as 2%. The “fT>MIC” value (Staphylococcus aureus [4]) was 12.8%, the AUBC (Staphylococcus aureus [5]) was 103.5 log10CFU/ml.hr and the Time (Staphylococcus aureus [6]) was 7 h. It also gave an AUBC (Staphylococcus aureus [7]) of 32.9 log10CFU/ml.hr, a Time (Staphylococcus aureus [8]) of 16 h and a Time (Staphylococcus aureus [9]) of 24 h. The “fT>MIC” value (Staphylococcus aureus [10]) was 3.4%, the MIC (Staphylococcus aureus [11]) was 0.5 µg/mL (≈ 0.93 µM) and the “fT>MIC” value (Staphylococcus aureus [12]) was 4.7%. For the same molecule, the “fT>MIC” value (Staphylococcus aureus [13]) was 10.1%, the Time (Staphylococcus aureus [14]) was 12 h and the AUBC (Staphylococcus aureus [15]) was 12.5 log10CFU/ml.hr. The log10CFU/ml (Staphylococcus aureus [16]) was 4, the log10CFU/ml (Staphylococcus aureus [17]) was 4.1 and the log10CFU/ml (Staphylococcus aureus [18]) was 4. For the same molecule, the log10CFU/ml (Staphylococcus aureus [19]) was 4.2, the “fT>MIC” value (Staphylococcus aureus [20]) was 12.1% and the AUBC (Staphylococcus aureus [21]) was 35.5 log10CFU/ml.hr. For the same molecule, the log10CFU/ml (Staphylococcus aureus [22]) was 4.4, the Time (Staphylococcus aureus [23]) was 7 h and the “fT>MIC” value (Staphylococcus aureus [24]) was 15.4%. It also gave a log10CFU/ml (Staphylococcus aureus [25]) of 4.2 and an AUBC (Staphylococcus aureus [26]) of 27.4 log10CFU/ml.hr.
